Bioassay records deposited in PubChem BioAssay by several laboratories.
The list is not random: actives were taken first. Their share in the collection is about 2.3%.
HNF4A DNA FP = change in binding of human HNF4 alpha to DNA | P41235 | HNF4a-FITC DNA binding, fluorescence polarization, 1 h | activity change, % at 10 µM | 360,000 compounds, 0.3% hits | AID 1224865; in the data active means activity change above about 30%, passing the limit was not always enough
CSN inh = inhibitors of human CSN-mediated cullin deneddylation | inhibition, % at 12.5 µM | Purified CSN, SCF-Nedd8-OG deneddylation, fluorescence polarization | Q92905 | AID 651999 | 360,000 compounds, 0.38% hits;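 active means pattern-corrected inhibition above about 35%, with an unprinted fluorescence ratio check between 0.5 and 1.5, limit read from the data, passing the limit was not always enough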
Target sequence (Q92905 whole entry, looked up, one chain of several): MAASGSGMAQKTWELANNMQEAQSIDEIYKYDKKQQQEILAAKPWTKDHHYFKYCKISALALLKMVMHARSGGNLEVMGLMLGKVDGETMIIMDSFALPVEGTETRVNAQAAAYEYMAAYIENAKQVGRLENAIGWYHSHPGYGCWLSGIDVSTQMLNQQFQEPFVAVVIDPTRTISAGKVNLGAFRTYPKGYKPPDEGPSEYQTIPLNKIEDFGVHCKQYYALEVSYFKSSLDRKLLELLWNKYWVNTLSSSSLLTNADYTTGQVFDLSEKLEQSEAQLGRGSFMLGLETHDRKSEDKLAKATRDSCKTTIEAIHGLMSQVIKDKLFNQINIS
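Assay system: purified human Csn5 enzyme expressed in HEK293T cells; Input: 0.24 nM Csn5 enzyme, final concentration; Reagent: 10 nM SCFSkp2-Nedd8OG; Compound dosing: 12.5 µM single point; Times: reaction 90 min, room temperature; Technique: fluorescence polarization readout.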
CRFBP-R2 agonist = agonists of human CRF-binding protein/CRF-R2 receptor complex; activation, % at 13.2 µM; HEK293 CRF-R2/CRF-BP, calcium dye fluorescence (FLIPR); percent of saturating CRF peptide response; 350,000 compounds, 0.46% hits;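 active means activation of at least 50%, plus an integration ratio under a set limit after plate pattern correction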
Rpn11 inh = blocks the human proteasome subunit Rpn11 | calls only at 20 µM | human 26S proteasome, Ub4-pepOG fluorescence polarization; 20S core pre-blocked with epoxomicin | AID 588493 | 360,000 compounds, 0.59% hits | O00487;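 active means inhibition at 20 µM, scaled to each plate's controls, above about 33%, limit read from the data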
Target sequence (O00487 whole entry, looked up): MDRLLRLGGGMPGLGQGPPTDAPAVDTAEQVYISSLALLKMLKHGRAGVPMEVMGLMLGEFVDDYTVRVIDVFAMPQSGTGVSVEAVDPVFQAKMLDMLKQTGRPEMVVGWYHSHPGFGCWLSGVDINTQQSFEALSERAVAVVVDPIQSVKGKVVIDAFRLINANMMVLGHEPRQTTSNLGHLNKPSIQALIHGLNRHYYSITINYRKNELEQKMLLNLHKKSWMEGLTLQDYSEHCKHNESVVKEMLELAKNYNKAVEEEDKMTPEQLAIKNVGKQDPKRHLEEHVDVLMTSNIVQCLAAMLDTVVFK
CRFBP-R2 block = blocks CRF-induced signaling of the CRF-BP/CRF-R2 complex; HEK293 CRF-R2/CRF-BP, CRF-induced calcium fluorescence; inhibition, % at 11.8 µM; 350,000 compounds, 0.59% hits; AID 588475;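 active means inhibition of the ligand-induced calcium signal above about 50% at the single tested concentration, limit read from the data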
TPT1 inhibitor = C. albicans TPT1 enzyme inhibition; recombinant caTPT1, FP RNA substrate dephosphorylation; inhibition, % at 5 µM; 300,000 compounds, 0.81% hits;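 active means inhibition above the mean of all tested compounds plus 3 SD, set per screening campaign, cut at about 24% in these data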
Rpn11 confirm = Rpn11 inhibition confirmation, single concentration; shares compounds with Rpn11 inh; purified human 26S proteasome, Ub4-pepOG fluorescence polarization; proteasome pretreated with epoxomicin; inhibition, % at 20 µM; 1,900 compounds, 29% hits; AID 602318
MMP-2 counter = MMP-2 (human) inhibition counter-screen; inhibition, % at 20 µM; 1,900 compounds, 4% hits; AID 602330; recombinant MMP-2, FRET peptide cleavage fluorescence; shares compounds with Rpn11 inh;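 further: human MMP-2 activated beforehand with APMA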
Thrombin FP = blocks bovine thrombin, flagging nonselective RPN11 hits; shares compounds with Rpn11 inh; bovine thrombin cleavage of Ub4-pepOG, fluorescence polarization; inhibition, % at 20 µM; 1,900 compounds, 13% hits; AID 602333;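 active means mean inhibition at least 40% at 20 µM, or signal 3 deviations below plate average, so some actives read negative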
Numbers stand for hits; i = inactive; nt = not tested or not shown; + = active, no number. Unless noted, no stated cut-off is given here; in the data, active means inhibition above about 40%; inactive means the rest.

SMILES	HNF4A DNA FP	CSN inh	CRFBP-R2 agonist	Rpn11 inh	CRFBP-R2 block	TPT1 inhibitor	Rpn11 confirm	MMP-2 counter	Thrombin FP
COc1ccc(C(C)(O)c2nc(-c3ccc(S(C)(=O)=O)cc3)cs2)cc1 (stereo unspecified)	i	i	nt	i	nt	nt	nt	nt	nt
NC(=O)C(=O)N/N=C/c1c2ccccc2cc2ccccc12	i	i	i	+	i	i	i	i	i
O=c1[nH]c(-c2ccc3c(c2)OCO3)nc2c1sc(=S)n2-c1ccccc1	i	i	i	+	i	i	i	i	i
Cc1nnc(SCC(=O)NNC(=O)c2ccco2)n1-c1cccc(Cl)c1	i	i	i	i	i	i	nt	nt	nt
COc1cc(/C=C2\SC(=S)N(Nc3ccccc3)C2=O)cc(OC)c1OC	i	i	i	i	i	i	nt	nt	nt
N/C(=N\OC(=O)c1cccc2ccccc12)c1cccc([N+](=O)[O-])c1	i	i	i	+	i	i	i	i	i
COc1ccc(-c2nnc(SCC(=O)NCc3cccs3)n2C(C)C)cc1	i	i	i	+	i	i	i	i	i
Nc1ccccc1Nc1cc(-c2ccccc2)[nH]n1	i	i	i	+	i	nt	i	i	i
CCn1cc(C(=O)NCC2CCCO2)c(=O)c2cc(S(=O)(=O)N(C)C3CCCCC3)ccc21 (stereo unspecified)	i	i	i	i	i	i	nt	nt	nt
CCn1c(-c2csc3c2CCCC3)n[nH]c1=S	i	i	i	i	i	i	nt	nt	nt
CN1CCN(S(=O)(=O)c2ccc3c(c2)oc(=O)n3C)CC1	i	i	i	+	i	i	i	i	i
O=C(Nc1ccc(Cl)cc1)Nc1ccccc1Sc1ncc([N+](=O)[O-])s1	i	i	i	+	i	i	i	i	i
CCN(CC)CCCN(C(=O)c1ccc(Br)cc1)c1nc(-c2ccc(OC)cc2)cs1	i	i	i	i	i	i	nt	nt	nt
O=C(N/N=C/c1c(O)n(-c2ccccc2Cl)c(=O)c2ccccc12)c1cccnc1	i	i	i	nt	i	nt	nt	nt	nt
CC(C)N1CCc2c(sc(NC(=O)c3cc4cc([N+](=O)[O-])ccc4s3)c2C(N)=O)C1	i	i	134	+	i	nt	i	i	i
CC1CC(C)CN(C(CCc2ccccc2)C(=O)NC2CCCCC2)C1 (stereo unspecified)	i	i	nt	i	nt	nt	nt	nt	nt
Cc1ccc(/C=C2\SC(=S)N(CCCC(=O)NNC(=O)c3ccccc3O)C2=O)cc1	i	i	i	+	i	i	42.8	i	i
CCCS(=O)(=O)NC(=O)C1(C)CCN(C(=O)Cc2cccc(OC)c2)C1 (stereo unspecified)	i	i	nt	i	nt	nt	nt	nt	nt
CC1CCN(C2=C(NS(=O)(=O)c3ccc(Br)cc3)C(=O)c3ccccc3C2=O)CC1	i	i	i	i	i	i	nt	nt	nt
Cc1c(N=Cc2ccc(Cl)o2)c(=O)n(-c2ccccc2)n1C	i	i	i	i	i	i	nt	nt	nt
CCN1CCc2c(sc(NC(=O)c3ccc(S(=O)(=O)N(C)CC4CCCO4)cc3)c2C(N)=O)C1 (stereo unspecified)	i	i	i	i	i	i	nt	nt	nt
Cc1ccc2oc(=O)c3cc(C(=O)NCCCN4CCCCCC4)sc3c2c1	i	i	i	+	i	i	i	i	i
Cc1ccc(-c2cnn(-c3cccc(C(F)(F)F)c3)c2N)cc1	i	i	i	i	i	i	nt	nt	nt
CCOC(=O)c1sc(NC(=O)/C=C/c2c(F)cccc2Cl)nc1C	34.0	i	i	+	i	i	i	i	i
CN1CCc2c(sc(/N=C/c3c[nH]c4ccccc34)c2C(N)=O)C1	i	115	i	+	i	i	i	i	i
SMILES	HNF4A DNA FP	CSN inh	CRFBP-R2 agonist	Rpn11 inh	CRFBP-R2 block	TPT1 inhibitor	Rpn11 confirm	MMP-2 counter	Thrombin FP
CCOC(=O)C1=NN(C(=O)c2cccc(Br)c2)C(O)(C(C)(C)C)C1 (stereo unspecified)	nt	nt	nt	nt	nt	i	nt	nt	nt
CC(C)Oc1ccccc1C1NC(=O)CCC1[N+](=O)[O-] (stereo unspecified)	i	i	i	i	i	i	nt	nt	nt
Nc1cccc2c1C(=O)N(C(=O)c1ccco1)C2=O	i	i	i	i	i	i	nt	nt	nt
CCOC(=O)/C(C#N)=C/c1ccc(OC(=O)c2ccccn2)cc1	i	i	i	i	i	i	nt	nt	nt
Nc1nn(S(=O)(=O)c2ccccc2)cc1-c1cccc([N+](=O)[O-])c1	i	i	i	i	i	i	nt	nt	nt
COc1ccc(NC(=O)CCc2nnc3ccc(NCc4ccco4)nn23)cc1	i	i	i	i	i	i	nt	nt	nt
CNC(=O)CCc1ccc(OC)cc1	i	i	i	i	i	i	nt	nt	nt
O=C(/C=C/c1cccs1)Nc1nccs1	i	i	i	i	i	i	nt	nt	nt
O=C(Nc1nc(-c2nc3ccccc3s2)cs1)c1ccco1	i	i	i	+	i	i	140.2	i	i
CC(=O)OCC1OC(n2c(-c3ccc(Cl)cc3)ccc(C#N)c2=S)C(OC(C)=O)C(OC(C)=O)C1OC(C)=O (stereo unspecified)	i	i	i	+	i	nt	i	i	i
CCC(C)Sc1cc(-c2nc3cc(C)ccn3c2NC2CCCCC2)ccc1OC (stereo unspecified)	i	i	i	+	i	nt	i	i	i
CC1CC(C)CN(C(=O)COC(=O)c2cc(S(=O)(=O)N3CCOCC3)ccc2F)C1 (stereo unspecified)	i	i	i	i	i	i	nt	nt	nt
COc1cc(/C=C2\C(=N)N3N=C(S(C)(=O)=O)SC3=NC2=O)ccc1OC(=O)c1ccco1	i	i	i	+	i	i	i	i	i
O=C(Cc1cccc2ccccc12)Nc1ccc(-c2cc3ccccc3oc2=O)cc1	i	i	i	+	i	i	i	i	i
CCOc1ccc(CCNC(=O)Cn2c(=O)c3cccn3c3cccnc32)cc1	i	i	i	+	i	i	i	i	i
Cc1ccc(S(=O)(=O)c2c(N)n(-c3ccccc3)c3nc4ccccc4nc23)cc1	i	i	i	i	i	i	nt	nt	nt
Cc1cccc(Nc2nn3c(=O)c4ccccc4nc3s2)c1	75	i	i	+	i	i	46	i	i
CCOC(=O)N1CCN(CC(=O)Nc2nc3ccccc3s2)CC1	i	i	i	i	i	i	nt	nt	nt
CCN(CC)S(=O)(=O)c1ccc(N2CCOCC2)c(NS(=O)(=O)c2ccc(C)c(C)c2)c1	i	i	i	i	i	i	nt	nt	nt
